Among all 300,000 compounds or so, about 4,400 (1.5%) were called active. The entries come from a sample that favours actives as a whole. A number with no mark means an inactive call.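 Rule for the calls: active = mean inhibition across valid replicates above about 55% (limit read from the data); inconclusive = mean below that limit but half or more replicates reach it; inactive = mean below it, under half of replicates reach it.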
experiment: Trypanosoma cruzi replication blockers in host cells – luminescence, NIH3T3 host cells, primary screen (AID 1885);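 note: signal also drops with host cell toxicity which is not excluded here; 0% = plate median of DMSO wells and 100% = zero luminescence signal; higher percent means less beta-gal luminescence so fewer parasites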; details: T. cruzi beta-gal in NIH3T3, luminescence, 90 h; active compounds read high; concentration not given here
Procedure, shortened: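 Read-out: Parasite load inhibition, % | Test system: Mouse NIH/3T3 fibroblasts infected with β-gal-expressing T. cruzi Tulahuen C4 | Amount: 5,000 cells/well | Medium: DMEM, 2% fetal bovine serum | Signal: GalScreen β-gal luminescence, detergent lysis, 60 min | Timing: 3 h attach, ≥90 h co-culture | Also added: Tulahuen C4 trypomastigotes, 5000/well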

In the case of `O=C(NCC(c1cccnc1)N1CCN(c2ccccc2)CC1)Oc1ccccc1` (stereo not given), the inhibition was 64.2% (active).
With `COc1ccccc1N1CCN(C(CNC(=O)Oc2ccccc2)c2cccnc2)CC1` (stereo not given) the inhibition was 61.2% (active).
For `COc1ccc(Br)cc1CNCCc1cccc(Cl)c1`, the inhibition was 56.8% (active).
With `CC1=CC(=Cc2sc3ccccc3[n+]2C)C=C(C)O1` the inhibition was 81.1% (active).
For `CN1CCC(OC(=O)c2cccc(F)c2)CC1`, the inhibition was 58.3% (active).
In the case of `CCOc1ccc(-c2cc(C)[n+](CCN(CC)CC)c(-c3ccc(OCC)cc3)c2)cc1`, the inhibition was 64.1% (active).
In the case of `CCCCCCCCCCCCn1ccc(=N)cc1`, the inhibition was 58.9% (active).

First: COC(=O)C(c1ccccc1)N1CCCCCC1 (stereo not given)
Second: COc1cccc(CN2CCCC(C(=O)c3ccccc3SC)C2)c1O (stereo not given)
The inhibition of the first is lower: -2.88% for the first, 0.0491% for the second.

Compared with `c1ccc(CCN2CCC3(CC2)OCCO3)cc1`, `O=C(c1ccccc1[N+](=O)[O-])N1CCC2(CC1)OCCO2` is lower in inhibition: 8.57% for the first, -12.5% for the second.

Compared with `Cc1ccc(C)c(NC2=NCCCS2)c1`, `Cc1ccc(-c2nn(CCC#N)cc2C(=O)O)cc1C` is lower in inhibition: 8.9% for the first, -14.3% for the second.

Compared with `COc1cccc(OC)c1C(=O)NC(=S)N1C[C@H]2C[C@H](C1)c1cccc(=O)n1C2`, `COc1ccccc1-n1c(O)c(C=NC2CC2)c(=O)[nH]c1=O` is lower in inhibition: 0.307% for the first, -10.6% for the second.

First: CC(C)c1ccc(-n2c(O)c(/C=N/N3CCOCC3)c(=O)[nH]c2=S)cc1
Second: COc1ccc(-n2c(O)c(C(C)=Nc3ccc4c(c3)CCC4)c(=O)[nH]c2=O)cc1
The inhibition of the first is higher: -9.55% for the first, -27.7% for the second.

Going from `CCN1CC2C3CCC(C)(O3)C2C1` (stereo not given) to `CC(C)Oc1cccc(C(=O)C2CCCN(C3CCOCC3)C2)c1` (stereo not given), the inhibition falls from -4.25% to -14%.

Going from `COc1ccc(CNCCc2c[nH]c3ccccc23)cc1OC` to `COc1ccc(CNCCc2ccc3c(c2)OCO3)c(OC)c1OC`, the inhibition rises from 8.16% to 50.2%.

Compared with `COc1ccc(N2C(=O)/C(=C/c3ccco3)C(=O)NC2=S)cc1`, `C=CCN1C(=O)NC(=O)/C(=C/c2ccc(OCC(=O)Nc3ccc(C)cc3)cc2)C1=O` is higher in inhibition: -2.75% for the first, 12.8% for the second.

First: C[C@@]1([C@@H](NP(=O)(c2ccccc2)c2ccccc2)c2ccccc2)C[C@H]1CCO
Second: O=C(NC(c1ccc(Cl)cc1)P(=O)(Oc1ccccc1)Oc1ccccc1)OCc1ccccc1 (stereo not given)
The inhibition of the first is lower: 1% for the first, 12.3% for the second.

First: Cc1ccc(C2CN(C)CC2C(=O)c2ccc(F)cc2)cc1 (stereo not given)
Second: CN1C2C=C(N(C(=O)c3ccc(Cl)cc3)c3ccccc3)CC1CC2 (stereo not given)
The inhibition of the first is lower: -5.25% for the first, 9.22% for the second.

First: CCC/C(=N\O)c1c[nH]c2ccccc12
Second: CCc1nc2ccccc2c(=O)n1-c1cccc(OC)c1
The inhibition of the first is higher: -2.44% for the first, -3.64% for the second.

Going from `CCOc1ccc(CN(CCCl)CCCl)cc1C(=O)OC` to `CC1=C(C(=O)Nc2ccccc2)SCCO1`, the inhibition falls from -1.04% to -24.2%.

First: O=C1N=c2ccccc2=C/C1=C\c1c(O)[nH]c(=S)[nH]c1=O
Second: COc1cc(C(c2c(O)c3ccccc3oc2=O)c2c(C)n(C)n(-c3ccccc3)c2=O)ccc1O (stereo not given)
The inhibition of the first is higher: -14% for the first, -33% for the second.

Compared with `CC(=O)c1c(O)n(C2CCCCCC2)c(=O)[nH]c1=O`, `CCOP(=O)(OCC)C(NC(=O)NC)C(N)=O` (stereo not given) is higher in inhibition: -10.9% for the first, 2.29% for the second.

From PubChem BioAssay AID1885 (Broad Institute, 2009)
